High-throughput results deposited in PubChem by NMMLSC.
LAP4-GFP MLPCN: modulators of LAP4-GFP expression in yeast, primary screen, S. cerevisiae, multiplex flow cytometry, MLPCN library | 0.34% of 320,000 active | GFP response vs DMSO, % at 10 µM | 3 h; median GFP as percent of DMSO wells | AID 2023, 2009;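 active means GFP response vs DMSO above a set limit, about the screen mean plus 3 SD, cut at about 150% in these data; inconclusive means under 70 cell events counted for the yeast strain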
AGP1 TOR yeast: modulators of AGP1-GFP expression in yeast TOR pathway, primary screen, cell-based, multiplex flow cytometry, S. cerevisiae, MLPCN library | 3 h; GFP as percent of DMSO wells | GFP response vs DMSO, % at 10 µM | 0.02% of 320,000 active;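 active means GFP response relative to DMSO above a set limit, near screen average plus 3 SD, cut at about 150% in these data; inconclusive means fewer than 70 cells counted for the yeast strain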;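 further: median GFP channel fluorescence of the gated AGP1 strain per well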
T cell modulator: modulators of CD8 T cell-vesicle binding, primary screen, mouse 2C CD8+ T cells, flow cytometry | 2C CD8+ T cell-vesicle binding; active compounds read low | response (vesicle binding), % at 7 µM | 0.068% of 330,000 active;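 active means response, share of CD8 T cells binding vesicles, and their 90th percentile fluorescence all below set limits, cut at about 80% in these data, passing the limit was not always enough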;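 further: values below 100% mean blocked vesicle binding to the CD8+ T cells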
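Material: 2C TCR transgenic mouse naive CD8+ T cells, MACS-purified. Also added: QL9-charged Drosophila Ld/ICAM-1/B7-1 vesicles. Timing: binding 1.5 h at 37 °C. Measured by: high-throughput flow cytometry with anti-B7-1 and anti-CD8 staining. Read-out: percent CD8+ FL2 mean versus row control. Controls: Unloaded micro-vesicles (low), QL9 vesicles with 0.7% DMSO (high).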
CIT2-GFP yeast: modulators of CIT2-GFP expression in yeast, primary screen, S. cerevisiae, GFP fusion, multiplex flow cytometry, MLPCN library; S. cerevisiae CIT2-GFP strain, 3 h; 100 means same as DMSO wells; 0.065% of 320,000 active; GFP response vs DMSO, % at 10 µM;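 active means GFP response relative to DMSO above a set limit, near the screen mean plus 3 SD, cut at about 150% in these data; inconclusive means Fewer than 70 cells measured for a yeast strain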;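 further: ratio of well median GFP fluorescence to mean of DMSO wells on the plate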
MEP2-GFP yeast: modulators of MEP2-GFP levels in yeast, primary screen, S. cerevisiae, multiplex flow cytometry, MLPCN library. S. cerevisiae MEP2-GFP strain, 3 h; 100% = DMSO control level. GFP response vs DMSO, % at 10 µM. 0.51% of 330,000 active. AID 2016, 2009;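 active means GFP response versus DMSO above a set limit, roughly screen mean plus 3 SD, cut at about 180% in these data; inconclusive means fewer than 70 cells counted for a yeast strain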;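 further: median GFP fluorescence of the barcode-gated MEP2-GFP cells per well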
RPL19A-GFP yeast: RPL19A-GFP expression modulators in yeast, primary screen, cell-based, S. cerevisiae, multiplex flow cytometry, MLPCN | S. cerevisiae RPL19A-GFP strain, 3 h; active compounds read low | 0.3% of 330,000 active | percent response vs DMSO, % at 10 µM;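 active means percent response vs DMSO below 50%; inconclusive means fewer than 70 events counted for the yeast strain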;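 further: median channel GFP fluorescence of the barcoded RPL19A-GFP strain; ratio of sample median GFP to plate DMSO average so 100% = DMSO; lower means less RPL19A-GFP as with rapamycin TOR inhibition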
* = called active by the depositor; i = inactive; ? = inconclusive; . = no result given; [ ] = dose if it differs, or a comment. The list is not random: actives were taken first. Their share in the collection is about 0.96%.

SMILES	LAP4-GFP MLPCN	AGP1 TOR yeast	T cell modulator	CIT2-GFP yeast	MEP2-GFP yeast	RPL19A-GFP yeast
CC(C)C(=O)Nc1ccc(N2CCOCC2)c(S(=O)(=O)Nc2ccccc2Cl)c1	97.1	101.8	248.6	98.9	93.9	97.2
CC(=O)Nc1ccc(S(=O)(=O)NC2(C(F)(F)F)NC(=O)N(Cc3ccccc3)C2=O)cc1 (configuration not stated)	100.8	97.3	860.4	95.3	93.8	97.2
O=C(O)c1cccc(NC(=O)c2ccc3c(c2)C(=O)N(c2ccccc2)C3=O)c1	50.2	?	708.8	?	376.2*[may fluoresce violet]	85.9
CCc1ccccc1NC(=O)COC(=O)C1C2CC3OC(=O)C1C3C2 (configuration not stated)	101.0	23.8	624.1	?	753.8*[may fluoresce violet]	48.8*[may fluoresce violet]
CN1CCc2nc3sc(C(=O)C45CC6CC(CC(C6)C4)C5)c(N)c3cc2C1	119.6	24.5	304.1	?	257.4*[may fluoresce violet]	72.8
O=C(c1ccccc1F)N1CCc2ccccc21	111.9	105.3	0.0*	105.1	121.2	101.2
O=C(NCC1CCCO1)c1nn2c(C(F)(F)F)cc(-c3cc(Br)cs3)nc2c1Br (configuration not stated)	66.9	?	174.5	?	231.2*[may fluoresce violet]	43.9*[may fluoresce violet]
O=C(COC(=O)/C=C/c1ccc(OC(F)F)cc1)Nc1ccc(N2CCOCC2)cc1	99.2	101.9	232.5	96.9	98.3	94.8
O=C(N/N=C/c1cc(O)ccc1[N+](=O)[O-])c1ccc2c(c1)OCCO2	104.9	98.8	241.1	93.8	97.0	95.6
CCOc1ccc(N2CC(C(=O)Nc3ccc(S(=O)(=O)N4CCOCC4)cc3)CC2=O)cc1 (configuration not stated)	95.9	25.7	350.8	?	185.8*[may fluoresce violet]	64.4
O=C(Cc1nnc(NC(=O)c2ccccc2)s1)N/N=C/c1cccc(O)c1	87.5	93.3	238.6	98.9	104.3	100.3
Cn1ncc(Br)c1NC(=O)CSc1ccc(Cl)cc1	106.8	103.2	258.6	91.6	97.8	95.1
O=C(CSc1ncnc2scc(-c3ccccc3)c12)N1CCN(Cc2ccc3c(c2)OCO3)CC1	57.0	?	154.2	?	198.3*[may fluoresce violet]	29.9*[may fluoresce violet]
COc1ccc(C(=O)NC2CCN(CC(=O)NCc3ccccc3F)CC2)cc1	95.7	101.6	297.9	100.1	101.6	101.7
COCCn1c(C)cc(O)c(C(=O)Nc2cccc(Cl)c2)c1=O	98.4	17.4	395.4	?	191.4*[may fluoresce violet]	60.6
COc1ccc(NC(=O)Cn2nnc(-c3ccccc3NC(=O)c3ccco3)n2)cc1	92.1	103.5	427.8	102.7	98.8	94.9
Cc1noc(NC(=O)c2cccc(C(F)(F)F)c2)c1Cl	?	?	371.3	94.4	?	?
Cc1ccc(Nc2cc(C)nn2-c2nc(C)cc(C)n2)cc1	104.0	88.8	159.3	91.2	91.0	98.2
COCc1nnc(NC(=O)C2CCN(C(=O)c3ccco3)CC2)s1	113.3	19.1	559.8	?	967.9*[may fluoresce violet]	56.5
CC(C)(C)C(=O)NCC12C=CC(O1)C1C(=O)N(c3ccccc3)C(=O)C12 (configuration not stated)	128.0	104.3	722.4	109.2	98.2	99.8
O=C(Cc1ccccc1F)N1CCN(S(=O)(=O)c2ccc(Cl)cc2)CC1	93.7	96.0	317.7	95.1	98.0	90.7
O=C(COc1ccc([N+](=O)[O-])cc1)Nc1ccc(S(=O)(=O)N2CCOCC2)cc1	96.2	24.3	428.4	?	398.7*[may fluoresce violet]	58.5
Cc1cc(C)nc(/N=c2/ssnc2Cl)c1	188.3*	99.8	311.6	77.2	101.7	81.5
